{
  "source": "ChEMBL document CHEMBL3877244",
  "about": "“Synthesis and biological evaluation of new aryl-alkyl(alkenyl)-4-benzylpiperidines, novel Sigma Receptor (SR) modulators, as potential anticancer-agents” (Eur J Med Chem, 2016)",
  "key": {"LNCaP": {"test_system": "LNCaP", "test": "Cytotoxicity against human LNCAP cells assessed as reduction in cell viability after 48 hrs in presence of 10% fetal calf serum by MTS assay", "format": "functional, cell-based", "outline": "(§1)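 Cells in exponential growth, 3×10^3 per well, in medium with 10% FCS. Capan-2, PaCa3, MDA-MB 231, SUM 159 and PC3 were grown in DMEM/Ham's F12 with glutamine 2 mM and insulin 10 µg/ml. U87 was grown in EMEM and LNCaP in RPMI, each with glutamine. Compound 0.1–100 µM, continuous exposure (24 h; 48 h for the 48 h lines). MTS, OD 490 nm. IC50 read graphically. Three independent experiments in octuplicate.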"}, "[1]": {"test": "Cytotoxicity against human Capan2 cells assessed as reduction in cell viability after 24 hrs in presence of 10% fetal calf serum by MTS assay", "format": "functional, cell-based", "conditions": "Capan-2, 24 h", "outline": "as §1"}, "MDA-MB-231": {"test_system": "MDA-MB-231", "test": "Cytotoxicity against human MDA-MB-231 cells assessed as reduction in cell viability after 48 hrs in presence of 10% fetal calf serum by MTS assay", "format": "functional, cell-based", "outline": "as §1"}, "Paca3 [2]": {"test_system": "Paca3", "test": "Induction of apoptosis in human Paca3 cells assessed as cleaved form of caspase 3 at 25 uM after 24 hrs in presence of 10% fetal calf serum by Western blot analysis", "format": "functional, cell-based", "outline": "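PaCa3 cells in 10% serum medium, exposed 24 h to 25 μM. Cleaved caspase 3 detected by western blot. Membranes blocked with T-TBS (0.1% Tween) and 5% non-fat milk, primary antibody overnight at 4 °C, then secondary antibody, chemiluminescent detection. Two independent experiments.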"}, "[3]": {"molecular_target": "Sigma non-opioid intracellular receptor 1 (Rattus norvegicus) (UniProt Q9R0C9)", "sequence (Q9R0C9 whole entry)": "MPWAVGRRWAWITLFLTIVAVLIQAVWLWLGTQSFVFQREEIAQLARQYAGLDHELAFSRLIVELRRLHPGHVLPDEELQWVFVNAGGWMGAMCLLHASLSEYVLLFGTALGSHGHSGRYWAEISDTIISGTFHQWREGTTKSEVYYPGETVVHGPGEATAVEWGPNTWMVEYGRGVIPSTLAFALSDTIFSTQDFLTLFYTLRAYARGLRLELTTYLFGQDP", "test": "Antagonist activity at sigma 1 receptor in rat PC12 cells assessed as inhibition of NGF-induced neurite outgrowth at 2.5 to 10 uM after 96 hrs", "format": "cell-based", "conditions": "PC-12", "outline": "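PC12 cells grown in RPMI 1640 with 10% heat-inactivated horse serum and 5% FBS. Differentiation ran in medium with 0.5% serum plus NGF 2.5 ng/ml, with compound at 0–10 μM for 96 h. Neurite outgrowth was scored. Data are mean±sem of at least 5 experiments, each in triplicate.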"}, "U-87MG ATCC": {"test_system": "U-87MG ATCC", "test": "Cytotoxicity against human U87 cells assessed as reduction in cell viability after 48 hrs in presence of 10% fetal calf serum by MTS assay", "format": "functional, cell-based", "outline": "as §1"}, "[4]": {"molecular_target": "Sigma non-opioid intracellular receptor 1 (Rattus norvegicus) (UniProt Q9R0C9)", "test": "Antagonist activity at sigma 1 receptor in rat PC12 cells assessed as inhibition of PRE-084-mediated NGF-induced neurite outgrowth at 0.25 to 2.5 uM after 96 hrs", "format": "cell-based", "conditions": "PC-12", "outline": "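PC12 cells in differentiation medium with NGF 2.5 ng/ml. The S1R agonist PRE-084 (5, 10, 25 μM; 10 mM stock in apyrogenic water) was given alone or with compound at 0.25 or 2.5 μM. NGF-induced neurite outgrowth was scored. Data are mean±sem of at least 5 experiments, each in triplicate.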"}, "[5]": {"molecular_target": "Sigma non-opioid intracellular receptor 1 (Cavia porcellus, UniProt Q60492)", "sequence (Q60492 whole entry)": "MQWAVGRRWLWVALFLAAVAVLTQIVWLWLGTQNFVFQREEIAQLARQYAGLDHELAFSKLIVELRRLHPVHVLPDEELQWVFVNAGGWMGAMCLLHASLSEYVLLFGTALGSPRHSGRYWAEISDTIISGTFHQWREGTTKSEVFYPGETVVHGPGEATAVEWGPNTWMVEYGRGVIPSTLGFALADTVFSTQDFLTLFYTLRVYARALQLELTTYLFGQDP", "test": "Displacement of [3H]-pentazocine from sigma 1 receptor in guinea pig brain cortical membrane after 120 mins by scintillation counting analysis", "format": "cell membranes", "outline": "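Nonspecific binding defined with unlabeled (+)-pentazocine. Filtration, then scintillation counting. IC50 by nonlinear regression, converted to Ki by Cheng–Prusoff.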"}, "[6]": {"test": "Induction of apoptosis in human Paca3 cells assessed as necrotic cells in absence of 10% fetal calf serum at 10 uM after 24 hrs by annexin V-FITC/propidium iodide staining-based flow cytometry (reference value: 0.8 +/- 0.6%)", "format": "functional"}, "[7]": {"test": "Cytotoxicity against human U87 cells assessed as reduction in cell viability after 24 hrs in presence of 10% fetal calf serum by MTS assay", "format": "functional, cell-based, U-87MG ATCC", "conditions": "U-87 MG", "outline": "as §1"}, "Paca3 [8]": {"test_system": "Paca3", "test": "Induction of apoptosis in human Paca3 cells assessed as cleaved form of caspase 3 at 10 uM after 24 hrs in absence of 10% fetal calf serum by Western blot analysis", "format": "functional, cell-based", "outline": "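PaCa3 cells starved 24 h without FCS, then exposed to 10 μM. Cleaved caspase 3 detected by western blot. Membranes blocked with 5% milk in T-TBS, primary antibody overnight at 4 °C, then secondary antibody, chemiluminescent detection.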"}, "[9]": {"test": "Induction of apoptosis in human Paca3 cells assessed as early apoptotic cells in absence of 10% fetal calf serum at 10 uM after 24 hrs by annexin V-FITC/propidium iodide staining-based flow cytometry (reference value: 3.5 +/- 0.7%)", "format": "functional"}, "[10]": {"test": "Cytotoxicity against human MDA-MB-231 cells assessed as reduction in cell viability after 24 hrs in presence of 10% fetal calf serum by MTS assay", "format": "functional, cell-based", "conditions": "MDA-MB-231, 24 h", "outline": "as §1"}, "[11]": {"test": "Induction of apoptosis in human Paca3 cells assessed as late apoptotic cells in presence of 10% fetal calf serum at 25 uM after 24 hrs by annexin V-FITC/propidium iodide staining-based flow cytometry (reference value: 4 +/- 0.8%)", "format": "functional"}, "[12]": {"test": "Induction of apoptosis in human Paca3 cells assessed as late apoptotic cells in absence of 10% fetal calf serum at 10 uM after 24 hrs by annexin V-FITC/propidium iodide staining-based flow cytometry (reference value: 4.6 +/- 0.5%)", "format": "functional"}, "Capan-2": {"test_system": "Capan-2", "test": "Cytotoxicity against human Capan2 cells assessed as reduction in cell viability after 48 hrs in presence of 10% fetal calf serum by MTS assay", "format": "functional, cell-based", "outline": "as §1"}, "[13]": {"test": "Cytotoxicity against human Paca3 cells assessed as decrease in cell viability under starvation condition after 24 hrs by MTS assay", "format": "functional, cell-based", "conditions": "Paca3, 24 h", "outline": "(§2)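 Cells starved 24 h in low-glucose medium without FCS, then treated 24 h with compound in serum-free conditions. MTS read-out, OD 490 nm, expressed as percent of untreated control. IC50 read graphically from the dose-response plot. Three independent experiments in octuplicate.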"}, "[14]": {"test": "Induction of apoptosis in human Paca3 cells assessed as viable cells in absence of 10% fetal calf serum at 10 uM after 24 hrs by annexin V-FITC/propidium iodide staining-based flow cytometry (reference value: 91.1 +/- 0.7%)", "format": "functional"}, "[15]": {"test": "Cytotoxicity against human Capan2 cells assessed as reduction in cell viability after 24 hrs in absence of 10% fetal calf serum by MTS assay", "format": "functional, cell-based", "conditions": "Capan-2, 24 h", "outline": "as §2"}, "[16]": {"test": "Displacement of [3H]-DTG from sigma 2 receptor in rat liver after 120 mins by scintillation counting analysis", "outline": "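Rat liver homogenate (150 µg) incubated 120 min at room temperature with 3 nM [³H]-DTG in 50 mM Tris-HCl pH 8.0. (+)-Pentazocine 100 nM masked S1R; haloperidol 10 µM defined nonspecific binding. Ki by Cheng–Prusoff from IC50.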"}, "PC-3": {"test_system": "PC-3", "test": "Cytotoxicity against human PC3 cells assessed as reduction in cell viability after 48 hrs in presence of 10% fetal calf serum by MTS assay", "format": "functional, cell-based", "outline": "as §1"}, "Paca3 [17]": {"test_system": "Paca3", "test": "Induction of apoptosis in human Paca3 cells at 25 uM after 24 hrs in presence of 10% fetal calf serum by TUNEL assay", "format": "functional, cell-based", "outline": "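PaCa3 cells in serum medium, exposed 24 h (10, 25, 50 μM tested). Cells fixed in 1% formaldehyde, held in 70% ethanol, permeabilized with 0.1% Triton X-100. TdT/FITC-dUTP labelling 90 min at 37 °C, then propidium iodide 2.5 μg/ml with RNase. Percent apoptotic cells by flow cytometry.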"}, "[18]": {"test": "Cytotoxicity against human U87 cells assessed as reduction in cell viability after 24 hrs in absence of 10% fetal calf serum by MTS assay", "format": "functional, cell-based, U-87MG ATCC", "conditions": "U-87 MG", "outline": "as §2"}},
  "note": "pIC50, pKi: −log10 of the molar value. Active and inactive are the calls of the source. No cut-off for these calls is given here.",
  "data": [
    {"compound": "C/C(=C\\CN1CCC(Cc2ccccc2)CC1)c1ccc2ccccc2c1", "values": [
      {"measurement": "Activity", "setting": "LNCaP", "result": "Active"},
      {"measurement": "pIC50", "setting": "[1]", "result": 4.28},
      {"measurement": "Activity", "setting": "MDA-MB-231", "result": "Active"},
      {"measurement": "Activity", "setting": "Paca3 [2]", "result": "Active"},
      {"measurement": "inhibition", "setting": "[3]", "result": "Active"},
      {"measurement": "Activity", "setting": "U-87MG ATCC", "result": "Active"},
      {"measurement": "inhibition", "setting": "[4]", "result": "Active"},
      {"measurement": "pKi", "setting": "[5]", "result": 7.92},
      {"measurement": "Activity", "setting": "[6]", "result": 0.3, "unit": "%"},
      {"measurement": "pIC50", "setting": "[7]", "result": 4.22},
      {"measurement": "Activity", "setting": "Paca3 [8]", "result": "Active"},
      {"measurement": "Activity", "setting": "[9]", "result": 10.9, "unit": "%"},
      {"measurement": "pIC50", "setting": "[10]", "result": 4.19},
      {"measurement": "Activity", "setting": "[11]", "result": 34.1, "unit": "%"},
      {"measurement": "Activity", "setting": "[12]", "result": 17.2, "unit": "%"},
      {"measurement": "Activity", "setting": "Capan-2", "result": "Active"},
      {"measurement": "pIC50", "setting": "[13]", "result": 5.15},
      {"measurement": "Activity", "setting": "[14]", "result": 71.6, "unit": "%"},
      {"measurement": "pIC50", "setting": "[15]", "result": 5.02},
      {"measurement": "pKi", "setting": "[16]", "result": 7.66},
      {"measurement": "Activity", "setting": "PC-3", "result": "Active"},
      {"measurement": "Activity", "setting": "Paca3 [17]", "result": "Active"},
      {"measurement": "pIC50", "setting": "[18]", "result": 4.98}
    ]}
  ]
}
